Calls of active or inactive are those of the source. The calls are words filed in the database; no cut-off is given here.
Legend:
[1] = molecular target: T1, Retinoic acid receptor RXR-alpha (Homo sapiens, UniProt P19793); experiment: Displacement of [3H]-9-cis-RA from human GST-tagged N-terminal truncated RXRalpha after 1 hr by liquid scintillation counting
T1 sequence (P19793 whole entry): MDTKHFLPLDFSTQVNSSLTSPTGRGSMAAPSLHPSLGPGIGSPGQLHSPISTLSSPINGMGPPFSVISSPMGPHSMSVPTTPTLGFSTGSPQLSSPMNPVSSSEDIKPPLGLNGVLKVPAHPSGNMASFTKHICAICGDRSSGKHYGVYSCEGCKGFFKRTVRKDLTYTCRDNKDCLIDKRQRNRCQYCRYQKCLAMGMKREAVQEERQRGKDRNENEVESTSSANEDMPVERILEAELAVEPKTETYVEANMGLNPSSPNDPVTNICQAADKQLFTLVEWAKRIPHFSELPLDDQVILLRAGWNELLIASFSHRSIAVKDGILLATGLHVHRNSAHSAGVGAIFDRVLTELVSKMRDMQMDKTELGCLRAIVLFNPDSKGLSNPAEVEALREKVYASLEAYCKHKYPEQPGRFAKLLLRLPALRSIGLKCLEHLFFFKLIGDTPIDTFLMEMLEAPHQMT
Outline: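 GST-tagged human RXRα-LBD (223–462) preincubated with unlabeled 9-cis-RA or test compound at varied concentrations in binding buffer (0.15 M KCl, 10 mM Tris·HCl pH 7.4, 8% glycerol, 0.5% CHAPS), 4°C, 1 h; [3H]-9-cis-RA then added to 7.5 nM final, overnight at 4°C. Receptor captured on glutathione sepharose beads; bound radioligand counted by liquid scintillation.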

[2] = molecular target: T2, Retinoic acid receptor RXR-alpha (Homo sapiens) (UniProt P19793); experiment: Inhibition of RXRalpha in human A549 cells assessed as inhibition of TNFalpha-induced Akt phosphorylation at 30 uM incubated for 1 hr prior to TNFalpha-induction measured after 30 mins by Western blot analysis; assay type: cell-based
T2 sequence (whole entry): T1 sequence (P19793 whole entry)
Outline: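 A549 cells (DMEM, 10% FBS) pretreated 1 hr with 30 μM compound, then TNFα (10 ng/mL) for 30 min. Phospho-AKT (1:1000) and total AKT (1:1000) immunoblotted after 10% SDS-PAGE, with ECL detection.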

[3] = system: HCT-116; experiment: Induction of apoptosis in human HCT116 cells assessed as increase in TNFalpha-induced PARP cleavage at 40 uM after 4 hrs by Western blot analysis; assay type: functional, cell-based
[4] = molecular target: T1, Retinoic acid receptor RXR-alpha; experiment: Displacement of [3H]-9-cis-RA from RXRalpha (unknown origin) by liquid scintillation counting
[5] = molecular target: T2, Retinoic acid receptor RXR-alpha (Homo sapiens); experiment: Antagonist activity at RXRalpha (unknown origin) expressed in HCT116 cells assessed as inhibition of 9-cis-RA-induced galactosidase activity after 12 hrs by gal4 reporter gene assay; assay type: cell-based; details: HCT-116, in the assay text read “luciferase activity” for “galactosidase activity”
Outline: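 GAL4-RXRα-LBD transactivation in HCT-116 cells: cells transfected for 24 hr with pG5 luciferase reporter (50 ng/well) plus pGAL4-RXRα-LBD vector (50 ng/well), then exposed to 9-cis-RA (10^-7 M) together with varied compound concentrations for 12 hr. Luciferase read by dual-luciferase assay. Cells grown in DMEM with 10% FBS, 37°C, 5% CO2.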

[6] = molecular target: T2, Retinoic acid receptor RXR-alpha (Homo sapiens); experiment: Inhibition of RXRalpha in human HepG2 cells assessed as inhibition of TNFalpha-induced Akt phosphorylation; assay type: cell-based
[7] = system: ZR-75-1; experiment: Induction of apoptosis in human ZR75-1 cells assessed as PARP cleavage at 30 uM after 6 hrs by Western blot analysis; assay type: functional, cell-based
Outline: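 ZR-75-1 cells (RPMI1640, 10% FBS) treated with vehicle or 30 μM compound for 6 hr. Lysates run on 10% SDS-PAGE, blotted to PVDF and probed with anti-PARP (1:3000) for cleavage, ECL detection.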

[8] = molecular target: T2, Retinoic acid receptor RXR-alpha (Homo sapiens); experiment: Inhibition of RXRalpha in human HCT116 cells assessed as inhibition of TNFalpha-induced Akt phosphorylation; assay type: cell-based; details: HCT-116
[9] = system: PC-3; experiment: Cytotoxicity against human PC3 cells after 24 hrs by MTT assay; assay type: functional, cell-based
Outline: (§1)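 Cells in RPMI1640 with 10% FBS (37°C, 5% CO2) treated with various concentrations for 24 hr in 96-well format. MTT at 2 mg/mL added for 4 hr at 37°C, formazan dissolved in DMSO, absorbance read at 570 nm for viability.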

[10] = system: ZR-75-1; experiment: Cytotoxicity against human ZR75-1 cells after 24 hrs by MTT assay; assay type: functional, cell-based; outline: as §1
[11] = system: HeLa; experiment: Decrease in TNFalpha-induced Akt phosphorylation in RXRalpha-knockdown human HeLa cells at 20 uM incubated for 1 hr prior to TNFalpha-induction measured after 30 mins by Western blot analysis; assay type: functional, cell-based

Compound	IC50 [1] [µM]	also measured
CC1=C(CC(=O)O)c2cc(C(C)C)ccc2/C1=C\c1ccc(C(C)C)cc1	≥ 100	
CC1=C(CCC(=O)O)c2cc(F)ccc2/C1=C\c1ccc(C(C)C)cc1	5.71	
COc1ccc2c(c1)C(CC(=O)O)=C(C)/C2=C/c1ccc(C(C)C)cc1	≥ 100	
CC1=C(CC(=O)O)c2cc(Cl)ccc2/C1=C\c1ccc(C(C)C)cc1	≥ 100	
CC1=C(CC(=O)O)c2cc(F)ccc2/C1=C\c1ccc(C#N)cc1	≥ 100	
CC1=C(CC(=O)O)c2cc(F)ccc2/C1=C\c1ccc(-c2ccccn2)cc1	≥ 100	
CC1=C(CC(=O)O)c2cc(F)ccc2/C1=C\c1ccc(C(F)(F)F)cc1	4.73	
CC1=C(CC(=O)O)c2cc(F)ccc2/C1=C\c1ccc(C(C)C)cc1		inhibition [2]: Active; Activity [3]: Active; IC50 [4]: 2.4 µM; inhibition [5]: Dose-dependent effect; inhibition [6]: Active; Activity [7]: Active; inhibition [8]: Active
CC1=C(CC(=O)O)c2cc(F)ccc2/C1=C\c1ccc(N(C)C)cc1	≥ 100	
CCC1=C(CC(=O)O)c2cc(F)ccc2/C1=C\c1ccc(C(C)C)cc1	6.29	
CCOc1ccc(/C=C2/C(C)=C(CC(=O)O)c3cc(F)ccc32)cc1	≥ 100	
CC(C)CC1=C(CC(=O)O)c2cc(F)ccc2/C1=C\c1ccc(C(C)C)cc1	3.15	
CC1=C(CC(=O)O)c2cc(F)ccc2/C1=C\c1cccc(C#N)c1	≥ 100	
CC1=C(CC(=O)O)c2ccccc2/C1=C\c1ccc(C(C)C)cc1	≥ 100	
CC1=C(CC(=O)O)c2cc(F)ccc2/C1=C\c1ccc([S+](C)[O-])cc1 (stereo unspecified)		Activity [3]: Active; IC50 [4]: 82.9 µM; Activity [7]: Active
CC1=C(CC(=O)O)c2cc(F)ccc2/C1=C\c1ccccc1	10.7	
CC(C)c1ccc(/C=C2\C=C(CC(=O)O)c3cc(F)ccc32)cc1	1.6	Activity [3]: Active; Activity [9]: Dose-dependent effect; Activity [10]: Dose-dependent effect; Activity [11]: inactive; Activity [7]: Active
CCOc1ccc2c(c1)C(CC(=O)O)=C(C)/C2=C/c1ccc(C(C)C)cc1	3.08	
COc1cccc(/C=C2/C(C)=C(CC(=O)O)c3cc(F)ccc32)c1	≥ 100	
COc1ccc(/C=C2/C(C)=C(CC(=O)O)c3cc(F)ccc32)cc1	≥ 100	
CC1=C(CC(N)=O)c2cc(F)ccc2/C1=C\c1ccc(C(C)C)cc1	≥ 100	
CC1=C(CC(=O)O)c2cc(F)ccc2/C1=C\c1ccc(C(C)(C)C)cc1	≥ 100	
CC(=O)Nc1ccc(/C=C2/C(C)=C(CC(=O)O)c3cc(F)ccc32)cc1	≥ 100	
CCc1ccc2c(c1)C(CC(=O)O)=C(C)/C2=C/c1ccc(C(C)C)cc1	≥ 100	
CC1=C(CC(N)=O)c2cc(F)ccc2/C1=C/c1ccc(C(C)C)cc1	≥ 100	
CC1=C(CC(=O)O)c2cc(F)ccc2/C1=C\c1cccc(C(F)(F)F)c1	8.27	
CC1=C(CCC#N)c2cc(F)ccc2/C1=C\c1ccc(C(C)C)cc1	≥ 100	
CC1=C(CC(=O)O)c2cc(C)ccc2/C1=C\c1ccc(C(C)C)cc1	≥ 100	

From ChEMBL document CHEMBL2331313, “Synthesis and SAR study of modulators inhibiting tRXRα-dependent AKT activation” (Eur J Med Chem, 2013)
